The assay relates to Caco-2. Description: Induction of P21WAF1 gene expression in human Caco-2 cells at 5 uM after 24 hrs by Western blotting. Format: functional, cell-based. An outline of the steps: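 Caco-2 cells were plated at 3×10⁵/well one day before treatment, then exposed for 24 h at 1 or 5 μM. Cells were scraped into PBS and protein was quantified. Equal protein was run on 12% SDS-PAGE and transferred to nitrocellulose. Blots were probed with mouse anti-p21 (1/1000, milk buffer) and an HRP secondary, with chemiluminescent detection; actin served as loading check.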
In general terms: A western blot detects proteins with antibodies after separation by electrophoresis.

SMILES strings stand for the structures. Calls of active or inactive are those of the source. The calls are words filed in the database; no cut-off is given here.

Consider `O=C(CCCCCCC(=O)Nc1ccccc1)NO`, for which the result was inactive.

The values above are taken from ChEMBL document CHEMBL1156269, “Biological and biophysical properties of the histone deacetylase inhibitor suberoylanilide hydroxamic acid are affected by the presence of short alkyl groups on the phenyl ring” (J Med Chem, 2010).
